Source: ChEMBL document CHEMBL1129585, “Synthesis and biological activity of conformationally restricted analogs of milnacipran: (1S,2R)-1-phenyl-2-[(S)-1-aminopropyl]-N,N-diethylcyclopropanecarboxami de, an efficient noncompetitive N-methyl-D-aspartic acid receptor antagonist” (J Med Chem, 1996)

Target: Glutamate receptor ionotropic, NMDA 2C (Rattus norvegicus) (UniProt Q00961)
Experiment: (§1) Percentage inhibition of N-methyl-D-aspartic acid (NMDA) receptor produced by oocytes
Assay type: cell-based
Conditions: Xenopus laevis; Oocyte; concentration not given here
How it was run: (§2)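 Xenopus oocytes injected with whole-brain mRNA from 10-day-old Wistar rats (guanidine/CsCl extraction), then two-electrode voltage-clamped with 3 M KCl-filled electrodes. Currents evoked by 30 µM NMDA plus 10 µM Gly with test agent present at different concentrations. Block of the NMDA response recorded as percent inhibition or IC50.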

Glutamate receptor ionotropic, NMDA 2C (Rattus norvegicus), sequence (Q00961 20-1237 limits assumed): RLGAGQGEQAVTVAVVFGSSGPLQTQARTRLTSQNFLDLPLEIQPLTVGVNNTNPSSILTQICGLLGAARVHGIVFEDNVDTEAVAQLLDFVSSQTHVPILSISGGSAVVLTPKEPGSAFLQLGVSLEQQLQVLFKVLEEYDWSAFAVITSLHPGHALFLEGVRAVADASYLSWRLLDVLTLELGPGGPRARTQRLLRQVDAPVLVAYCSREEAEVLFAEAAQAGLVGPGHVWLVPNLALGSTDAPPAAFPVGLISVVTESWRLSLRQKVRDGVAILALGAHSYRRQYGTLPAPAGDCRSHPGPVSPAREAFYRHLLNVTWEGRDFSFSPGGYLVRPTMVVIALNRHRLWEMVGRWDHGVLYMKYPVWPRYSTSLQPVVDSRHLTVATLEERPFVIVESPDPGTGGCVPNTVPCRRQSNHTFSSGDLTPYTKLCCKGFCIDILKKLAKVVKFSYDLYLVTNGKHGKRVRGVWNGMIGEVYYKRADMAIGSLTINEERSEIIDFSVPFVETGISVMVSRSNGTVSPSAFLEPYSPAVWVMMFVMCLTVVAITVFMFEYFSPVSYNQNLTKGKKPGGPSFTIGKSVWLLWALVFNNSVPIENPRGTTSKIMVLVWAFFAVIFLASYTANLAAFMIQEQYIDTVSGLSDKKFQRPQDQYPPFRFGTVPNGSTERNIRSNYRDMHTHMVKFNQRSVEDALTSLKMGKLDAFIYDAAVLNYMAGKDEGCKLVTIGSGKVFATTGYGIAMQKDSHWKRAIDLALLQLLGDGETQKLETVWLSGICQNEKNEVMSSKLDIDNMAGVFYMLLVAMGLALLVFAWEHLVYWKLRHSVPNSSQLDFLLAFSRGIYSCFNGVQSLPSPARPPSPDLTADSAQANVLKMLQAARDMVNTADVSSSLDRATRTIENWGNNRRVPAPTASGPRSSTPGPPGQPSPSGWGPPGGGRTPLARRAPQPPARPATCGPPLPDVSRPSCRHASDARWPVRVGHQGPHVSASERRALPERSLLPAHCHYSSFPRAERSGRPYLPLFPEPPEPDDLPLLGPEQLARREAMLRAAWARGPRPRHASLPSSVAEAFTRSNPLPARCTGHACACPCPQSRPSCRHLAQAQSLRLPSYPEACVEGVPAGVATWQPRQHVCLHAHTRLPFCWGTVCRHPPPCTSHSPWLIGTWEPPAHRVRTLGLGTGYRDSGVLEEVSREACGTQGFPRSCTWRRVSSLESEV

Compound	inhibition [%]
C[C@]12N[C@H](Cc3ccccc31)c1ccccc12	98

Target: Glutamate receptor ionotropic, NMDA 2C (Rattus norvegicus) (UniProt Q00961)
Experiment: as §1
Assay type: functional, cell-based
Conditions: Xenopus laevis; Oocyte; concentration not given here
How it was run: as §2

Compound	inhibition [%]
CCN(CC)C(=O)[C@@]1(c2ccccc2)C[C@H]1CN [LEVOMILNACIPRAN]	53

Target: Glutamate receptor ionotropic, NMDA 2C (Rattus norvegicus, UniProt Q00961)
Sequence (Q00961 whole entry): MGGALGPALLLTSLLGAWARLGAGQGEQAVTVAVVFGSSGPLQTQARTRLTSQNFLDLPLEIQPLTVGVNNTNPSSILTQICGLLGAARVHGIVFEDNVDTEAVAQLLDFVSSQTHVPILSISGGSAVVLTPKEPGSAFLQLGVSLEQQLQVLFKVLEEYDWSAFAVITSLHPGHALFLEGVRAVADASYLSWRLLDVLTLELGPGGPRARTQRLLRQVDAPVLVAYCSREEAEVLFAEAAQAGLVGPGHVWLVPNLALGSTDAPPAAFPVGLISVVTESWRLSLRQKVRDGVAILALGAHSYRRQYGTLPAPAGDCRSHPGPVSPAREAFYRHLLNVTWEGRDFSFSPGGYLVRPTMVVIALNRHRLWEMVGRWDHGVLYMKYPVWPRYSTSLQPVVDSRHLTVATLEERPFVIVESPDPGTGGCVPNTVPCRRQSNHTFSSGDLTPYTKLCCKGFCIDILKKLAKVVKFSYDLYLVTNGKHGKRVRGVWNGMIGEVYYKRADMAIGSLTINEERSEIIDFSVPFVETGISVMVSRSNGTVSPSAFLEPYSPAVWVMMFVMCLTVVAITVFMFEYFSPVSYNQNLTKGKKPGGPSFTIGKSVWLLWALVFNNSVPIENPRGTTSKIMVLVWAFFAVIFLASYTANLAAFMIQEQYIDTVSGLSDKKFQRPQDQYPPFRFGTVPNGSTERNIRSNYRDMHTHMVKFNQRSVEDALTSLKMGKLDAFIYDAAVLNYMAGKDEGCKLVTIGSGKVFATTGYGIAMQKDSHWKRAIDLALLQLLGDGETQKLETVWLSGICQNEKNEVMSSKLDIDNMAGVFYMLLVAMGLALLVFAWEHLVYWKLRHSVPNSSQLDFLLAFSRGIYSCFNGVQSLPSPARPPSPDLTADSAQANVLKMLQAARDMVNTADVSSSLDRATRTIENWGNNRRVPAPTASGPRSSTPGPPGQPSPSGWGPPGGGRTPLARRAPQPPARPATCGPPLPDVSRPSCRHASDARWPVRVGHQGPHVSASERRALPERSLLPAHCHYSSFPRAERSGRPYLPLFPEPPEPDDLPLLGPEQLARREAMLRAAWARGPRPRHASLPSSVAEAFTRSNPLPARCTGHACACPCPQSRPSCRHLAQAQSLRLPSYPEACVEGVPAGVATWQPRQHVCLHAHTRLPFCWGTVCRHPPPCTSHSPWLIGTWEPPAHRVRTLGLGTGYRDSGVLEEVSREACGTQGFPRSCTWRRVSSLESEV
Experiment: Concentration required to inhibit of N-methyl-D-aspartic acid (NMDA) receptor produced by oocytes
Assay type: functional, cell-based, Oocyte
Conditions: not given
How it was run: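 Xenopus oocytes were injected with whole-brain mRNA from 10-day-old Wistar rats, extracted by the guanidine/CsCl method. They were two-electrode voltage-clamped with electrodes filled with 3 M KCl. Currents were evoked by 30 µM NMDA plus 10 µM Gly in the presence of test compound at different concentrations. The read-out was block of the NMDA response, given as IC50 or percent inhibition.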

Compound	IC50 [nM]
CCC(N)[C@H]1C[C@]1(C(=O)N(CC)CC)c1ccccc1 (stereo in doubt; form 1)	39000
CCN(CC)C(=O)[C@@]1(c2ccccc2)C[C@H]1C(C)N (stereo in doubt; 2a)	2300
CCC(N)[C@@H]1C[C@@]1(C(=O)N(CC)CC)c1ccccc1 (stereo in doubt; 2b)	2200

Target: Glutamate NMDA receptor
Experiment: Inhibition of [3H]-MK-801 binding to NMDA receptor from rat cerebral cortical synaptic membrane
Conditions: not given

Compound	IC50 [nM]
CCCC(N)[C@@H]1C[C@@]1(C(=O)N(CC)CC)c1ccccc1 (some centres not stated)	1000
CCN(CC)C(=O)[C@@]1(c2ccccc2)C[C@H]1C(N)c1ccccc1 (some centres not stated)	17000
CNC1(c2ccccc2Cl)CCCCC1=O (configuration not stated) [KETAMINE]	610
CCN(CC)C(=O)[C@]1(c2ccccc2)C[C@@H]1C(C)N (stereo in doubt; form 2)	19000
CCN(CC)C(=O)[C@@]1(c2ccccc2)C[C@H]1C(C)N (stereo in doubt; 2a)	350
CCN(CC)C(=O)[C@@]1(c2ccccc2)C[C@H]1C(C)N (stereo in doubt; 3a)	6500
CCC(N)[C@@H]1C[C@@]1(C(=O)N(CC)CC)c1ccccc1 (stereo in doubt; 2b)	200
c1ccc(C2(N3CCCCC3)CCCCC2)cc1 [PHENCYCLIDINE]	9.8
CCN(CC)C(=O)[C@@]1(c2ccccc2)C[C@H]1C(N)CC(C)C (some centres not stated)	4200
C=CC(N)[C@@H]1C[C@@]1(C(=O)N(CC)CC)c1ccccc1 (some centres not stated)	160

Target: Sodium-dependent serotonin transporter (Rattus norvegicus, UniProt P31652)
Sequence (P31652 whole entry): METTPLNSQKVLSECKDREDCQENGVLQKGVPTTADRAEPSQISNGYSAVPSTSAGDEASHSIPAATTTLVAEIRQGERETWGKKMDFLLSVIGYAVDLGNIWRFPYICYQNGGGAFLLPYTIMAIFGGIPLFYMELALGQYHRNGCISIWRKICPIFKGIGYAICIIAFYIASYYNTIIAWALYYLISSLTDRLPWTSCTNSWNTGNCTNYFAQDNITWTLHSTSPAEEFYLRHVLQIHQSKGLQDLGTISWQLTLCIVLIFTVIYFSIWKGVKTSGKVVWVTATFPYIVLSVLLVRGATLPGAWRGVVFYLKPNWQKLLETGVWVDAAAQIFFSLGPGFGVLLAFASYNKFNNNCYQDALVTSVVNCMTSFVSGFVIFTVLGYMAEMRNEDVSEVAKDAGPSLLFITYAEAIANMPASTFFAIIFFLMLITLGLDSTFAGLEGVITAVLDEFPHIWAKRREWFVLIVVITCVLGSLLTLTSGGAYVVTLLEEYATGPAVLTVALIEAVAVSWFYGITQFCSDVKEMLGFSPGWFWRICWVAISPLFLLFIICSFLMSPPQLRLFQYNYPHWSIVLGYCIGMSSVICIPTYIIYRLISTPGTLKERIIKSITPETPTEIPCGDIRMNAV
Experiment: Inhibition of [3H]-paroxetine binding on serotonin transporter of rat cerebral cortical synaptic membrane
Conditions: not given
How it was run: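 Rat cerebral cortical synaptic membranes incubated with test agent at various concentrations, [³H]paroxetine 2 nM, in 50 mM Tris-HCl pH 7.4 with 120 mM NaCl and 5 mM KCl, 20 °C for 45 min. Stopped by rapid filtration on polyethylenimine-presoaked glass-fiber filters, washed with cold Tris-HCl. Bound radioactivity counted. Result given as Ki.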

Compound	Ki [nM]
CCCC(N)[C@@H]1C[C@@]1(C(=O)N(CC)CC)c1ccccc1 (some centres not stated)	37000
CCC(N)[C@H]1C[C@]1(C(=O)N(CC)CC)c1ccccc1 (stereo in doubt; form 1)	> 100000
CCN(CC)C(=O)[C@@]1(c2ccccc2)C[C@H]1C(N)c1ccccc1 (some centres not stated)	> 100000
CCN(CC)C(=O)[C@]1(c2ccccc2)C[C@@H]1C(C)N (stereo in doubt; form 2)	170
CCN(CC)C(=O)[C@@]1(c2ccccc2)C[C@H]1C(C)N (stereo in doubt; 2a)	14
CCN(CC)C(=O)[C@@]1(c2ccccc2)C[C@H]1C(C)N (stereo in doubt; 3a)	2400
CCC(N)[C@@H]1C[C@@]1(C(=O)N(CC)CC)c1ccccc1 (stereo in doubt; 2b)	24000
CCC(N)[C@@H]1C[C@@]1(C(=O)N(CC)CC)c1ccccc1 (stereo in doubt; 3b)	> 100000
CCN(CC)C(=O)[C@@]1(c2ccccc2)C[C@H]1C(N)CC(C)C (some centres not stated)	> 100000
CCC(N)[C@H]1C[C@]1(C(=O)N(CC)CC)c1ccccc1 (stereo in doubt; form 2)	> 100000
CCN(CC)C(=O)[C@@]1(c2ccccc2)C[C@H]1CN [LEVOMILNACIPRAN]	8.5
C=CC(N)[C@@H]1C[C@@]1(C(=O)N(CC)CC)c1ccccc1 (some centres not stated)	23
CCN(CC)C(=O)[C@]1(c2ccccc2)C[C@@H]1C(C)N (stereo in doubt; form 1)	> 100000

Organism: Rattus norvegicus
Experiment: Ratio of 5 HT inhibition to NMDA receptor binding
Conditions: not given

Compound	Selectivity index
CCCC(N)[C@@H]1C[C@@]1(C(=O)N(CC)CC)c1ccccc1 (some centres not stated)	37
CCN(CC)C(=O)[C@@]1(c2ccccc2)C[C@H]1C(N)c1ccccc1 (some centres not stated)	> 5.9
CCN(CC)C(=O)[C@@]1(c2ccccc2)C[C@H]1C(N)CC(C)C (some centres not stated)	> 24
C=CC(N)[C@@H]1C[C@@]1(C(=O)N(CC)CC)c1ccccc1 (some centres not stated)	0.14
